Experimental data collected from several papers.
Lines come from different studies, so protocols differ.
Target: Receptor-interacting serine/threonine-protein kinase 2 (RIPK2, Homo sapiens, UniProt O43353)

The remaining binding of CN1CCN(c2cnc3c(C4CCN(C(=O)c5ccc(OC(F)(F)F)cc5N)CC4)ncnc3c2)CC1 is reported as 100% (cell-free assay, competition with immobilised ligand; 1 µM).
CNCc1ccc(-c2cc(-c3nc(-c4ccc(S(=O)(=O)C(C)C)cc4)cnc3N)on2)cc1 gave an inhibition of 6% (enzyme activity, inhibitor; 0.4 µM).
Cc1cc(NC(=O)c2cccc3cc(-c4cccc5[nH]nc(N)c45)ccc23)ccc1F gave an activity vs control of 110% (enzyme activity, inhibitor; 0.1 µM).
With CCCOc1ccc([C@H]2[C@H](C(=O)O)[C@@H](c3ccc4c(c3)OCO4)CN2CC(=O)Nc2c(CC)cccc2CC)cc1 the remaining binding was 100% (cell-free assay, competition with immobilised ligand; 1 µM).
With COc1cc(Nc2cnc(C#N)c(O[C@H](C)CN(C)C)n2)ncc1-c1cnn(C)c1 the remaining activity was 97% (enzyme activity, inhibitor, radiometric; 1 µM).
C[C@@H]1CCN(C(=O)CC#N)C[C@@H]1N(C)c1ncnc2[nH]ccc12 has a remaining signal of 113% (cell-free assay, inhibitor; 0.5 µM).
For FC(F)c1nc2ccccc2n1-c1nc(N2CCOCC2)nc(N2CCOCC2)n1, the remaining activity was 89% (enzyme activity, inhibitor; 10 µM).
CC(C)(C)c1nc2c(s1)c1nc(N)ncc1c1ccc(NS(=O)(=O)c3c(F)cccc3F)c(F)c12 has a remaining activity of 70% (enzyme activity, inhibitor, radiometric; 1 µM).
F[C@@H]1CCN(c2nccc(-c3cnn4ncccc34)n2)C1 has a remaining binding of 100% (binding; 1 µM).
For COc1cc(/C=C/C(=O)CC(=O)/C=C/c2ccc(O)c(OC)c2)ccc1O, the activity vs control was 16% (enzyme activity, inhibitor; 1 µM).
For CCN(CC)c1ccc(C2=NNC(=O)CC2C)cc1[N+](=O)[O-] (stereo not shown), the remaining activity was 91% (enzyme activity, inhibitor; 10 µM).
The remaining binding of CNCc1ccccc1-c1csc([C@@H](C)Nc2nc(C)nc3cc(OC)c(OC)cc23)c1 is reported as 100% (cell-free assay, competition with immobilised ligand; 1 µM).
For O=C(Nc1cnn(-c2csc(C(=O)NC3COC3)c2)c1)Nc1c(F)cccc1Cl, the remaining activity was 80.2% (enzyme activity, inhibitor; 5 µM).
For O=C(O)[C@H]1[C@H](Cn2nnc3ccccc3c2=O)CC[C@@H]1C(=O)c1ccc(OCCC2CCOCC2)cc1, the remaining binding was 100% (cell-free assay, competition with immobilised ligand; 1 µM).
For CCN(CC)CCNC(=O)c1c(C)[nH]c(/C=C2\C(=O)Nc3ccc(F)cc32)c1C, the inhibition was 24% (enzyme activity, inhibitor; 10 µM).
For CCS(=O)(=O)c1cc2cc(C[C@](O)(CC(C)(C)c3ccc(F)cc3C(N)=O)C(F)(F)F)[nH]c2cn1, the remaining binding was 67% (cell-free assay, competition with immobilised ligand; 1 µM).
Cc1ccc(C(=O)Nc2ccc(CN3CCN(C)CC3)c(C(F)(F)F)c2)cc1C#Cc1cnc2cccnn12 has a remaining activity of 43% (enzyme activity, inhibitor; 23.5 nM).
With COc1cc2ncnc(Nc3ccc(Oc4ccccc4)cc3)c2cc1OC the remaining signal was 55.5% (cell-free assay; 0.5 µM).
CN1CC(Oc2cnc(C#N)cc2-c2ccn3nc(NC(=O)C4CC4)cc3c2)C1 has an inhibition of 81% (enzyme activity, inhibitor; 1 µM).
The remaining activity of Cc1ccc(Nc2nccc(N(C)c3ccc4c(C)n(C)nc4c3)n2)cc1S(N)(=O)=O is reported as 68.2% (enzyme activity, inhibitor; 0.5 µM).
With FC(F)(F)Oc1cccc(-c2cnc3ccc(-c4ccncc4)nn23)c1 the activity vs control was 32% (enzyme activity, inhibitor, radiometric; 1 µM).
The remaining signal of Oc1ccc(-c2nc(-c3ccncc3)c(-c3ccc(F)cc3)[nH]2)cc1 is reported as 46.8% (cell-free assay; 0.5 µM).
CC(=O)N1CCC(c2ccc(C(=O)NC(=N)N)cc2C(F)(F)F)CC1 gave a remaining binding of 100% (cell-free assay, competition with immobilised ligand; 1 µM).
The inhibition of Cn1cnc(Br)c1C1=CN(c2ncnc3[nH]cnc23)CCS1 is reported as 34% (enzyme activity, inhibitor, radiometric; 2 µM).
For C[C@H](c1ccc(F)cc1)N(Cc1cccc(C(=O)O)c1)C(=O)c1cnc2ccccc2c1, the remaining binding was 82% (cell-free assay, competition with immobilised ligand; 1 µM).
For CNC(=O)c1cc2c(Oc3ccc(NC(=O)C4(C(=O)Nc5ccc(F)cc5)CC4)cc3)ccnc2cc1OC, the inhibition was 74% (enzyme activity, inhibitor, radiometric; 1 µM).
For C[C@H](NC(=O)c1cnc2n1[C@](C)(Cc1ccc(C#N)cc1)C(=O)N2c1cc(Cl)c(F)c(Cl)c1)C(=O)NC1(c2ccccn2)CC1, the remaining binding was 68% (cell-free assay, competition with immobilised ligand; 1 µM).
With Oc1cccc(-c2nc(N3CCOCC3)c3oc4ncccc4c3n2)c1 the remaining activity was 72% (enzyme activity, inhibitor; 10 µM).
